The values below come from ChEMBL document CHEMBL1137706, “Design, synthesis, and anti-tumor evaluation of novel symmetrical bis-benzimidazoles” (Eur J Med Chem, 2009).

Holding throughout (assay type): functional, cell-based
One experiment concerns SK-OV-3. Kind of experiment: Antitumor activity against human SKOV3 cells after 72 hrs by MTT assay. To be noted: SK-OV-3, 72 h. Put shortly: (§1)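 Cells grown in RPMI1640 with 10% fetal bovine serum, seeded at 4.0 × 10^4 cells/well and left 4 h at 37 °C, 5% CO2 to adhere. Compound then added and incubation continued 72 h at 37 °C, 5% CO2. Viability read by standard MTT assay.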
Background: Tetrazolium assays rely on reduction of a dye to a coloured formazan, in cell work by metabolically active cells.

The next experiment deals with HeLa. Nature of the experiment: Antitumor activity against human HeLa cells after 72 hrs by MTT assay. Summed up: as §1
A further experiment relates to BGC-823. Kind of experiment: Antitumor activity against human BGC823 cells after 72 hrs by MTT assay. Particulars: BGC-823, 72 h. Put shortly: as §1

Usually IC50 stands for the concentration needed to halve the response being measured. High values mean weaker potency in that assay, low ones greater potency in that assay. Regarding `COc1c(C)cnc(CSc2nc3ccc(-c4ccc5nc(SCc6ncc(C)c(OC)c6C)[nH]c5c4)cc3[nH]2)c1C`, the figures for the IC50 with SK-OV-3, with HeLa and in the experiment with BGC-823 were 2.95 µM, greater than 50 µM and greater than 50 µM, respectively.
Turning to `COc1ccnc(CSc2nc3ccc(-c4ccc5nc(SCc6nccc(OC)c6OC)[nH]c5c4)cc3[nH]2)c1OC`, the IC50 in the experiment on SK-OV-3, in the experiment with HeLa and with BGC-823 was greater than 50 µM each time.
As for `CCOc1ccnc(CSc2nc3ccc(-c4ccc5nc(SCc6nccc(OCC)c6C)[nH]c5c4)cc3[nH]2)c1C`, the IC50 in the experiment on SK-OV-3, with HeLa and with BGC-823 was greater than 50 µM in each case.
In the case of `c1ccc(CSc2nc3ccc(-c4ccc5nc(SCc6ccccn6)[nH]c5c4)cc3[nH]2)nc1`, the figures for the IC50 in the experiment on SK-OV-3, in the experiment with HeLa and in the experiment with BGC-823 were 38.6 µM, 7.1 µM and 16.4 µM, respectively.
For `Clc1ccc(CSc2nc3ccc(-c4ccc5nc(SCc6ccc(Cl)nc6)[nH]c5c4)cc3[nH]2)cn1` the same measures were greater than 50 µM, greater than 50 µM and greater than 50 µM.
For `Cc1c(OCC(F)(F)F)ccnc1CSc1nc2ccc(-c3ccc4nc(SCc5nccc(OCC(F)(F)F)c5C)[nH]c4c3)cc2[nH]1` the same measures were 23 µM, 18.3 µM and greater than 50 µM.
In the experiment with SK-OV-3, `CC(=O)O[C@H]1C(=O)[C@@]2(C)[C@H]([C@H](OC(=O)c3ccccc3)[C@]3(O)C[C@H](OC(=O)[C@H](O)[C@@H](NC(=O)c4ccccc4)c4ccccc4)C(C)=C1C3(C)C)[C@]1(OC(C)=O)CO[C@@H]1C[C@@H]2O` [PACLITAXEL] yielded an IC50 of 0.00134 µM.
`COc1c(Cl)ccnc1CSc1nc2ccc(-c3ccc4nc(SCc5nccc(Cl)c5OC)[nH]c4c3)cc2[nH]1`: the half-inhibitory concentration (IC50) in the experiment on SK-OV-3 was greater than 50 µM; in the experiment on HeLa, 45.4 µM; in the experiment with BGC-823, greater than 50 µM.
As to `COc1ccnc(CSc2nc3ccc(-c4ccc5nc(SCc6nccc(OC)c6C)[nH]c5c4)cc3[nH]2)c1C`, the IC50 in the experiment with SK-OV-3, in the experiment with HeLa and with BGC-823 was greater than 50 µM each time.
In the case of `c1cc(CSc2nc3ccc(-c4ccc5nc(SCc6ccncc6)[nH]c5c4)cc3[nH]2)ccn1`, the IC50 was determined as 2.81 µM in the experiment on SK-OV-3, 32.4 µM in the experiment on HeLa and 11 µM in the experiment on BGC-823.
On to `c1cncc(CSc2nc3ccc(-c4ccc5nc(SCc6cccnc6)[nH]c5c4)cc3[nH]2)c1`, for which the IC50 with SK-OV-3 is 8.73 µM; with HeLa, greater than 50 µM; with BGC-823, greater than 50 µM.
